In publication PMC9237996 (Toxicological Sciences, 2022):
Like-named read-outs stand apart in the source and are kept apart here.

Legend:
[1] = target: bile salt export pump (BSEP) (Homo sapiens, UniProt O95342); test: BSEP membrane vesicle taurocholate transport inhibition; format: biochemical
How it was run: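 ATP-dependent taurocholate uptake into membrane vesicles carrying human BSEP. Transport inhibition was measured across several taurocholate concentrations crossed with several test-compound concentrations. Data were fit with Michaelis-Menten kinetics to give the Ki and the inhibition type. These values were then used as inputs to DILIsym v6A.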

HepG2 cells [2] = test: Seahorse oxygen consumption rate; format: cell-based; conditions: DILIsym input parameter
How it was run: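 Oxygen consumption rate was measured in HepG2 cells after 24 h incubation with the test compound. It was related to intracellular compound concentration, measured by LC/MS/MS on a parallel culture with lysate values corrected for lysate and cell volume. Three independent studies were run on HepG2 cells, each in triplicate. The data were translated into DILIsym v6A mitochondrial-dysfunction parameters (ETC inhibition, uncoupling).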

HepG2 cells [3] = test: ROS formation by dihydroethidium; format: cell-based; conditions: for RNS/ROS production rate constant 1: DILIsym input parameter, oxidative stress
How it was run: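 HepG2 cells were exposed to a range of test-compound concentrations for 6 or 24 h, and ROS formation was read by dihydroethidium fluorescence. Three independent studies were run, each in triplicate. Intracellular compound level came from LC/MS/MS of cell lysate from a parallel culture, corrected for lysate and cell volume. DILIsym oxidative-stress parameters were fit by simulating the data under a steady-state in vitro dosing scheme.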

[4] = 12 weeks, clinical data, cited from earlier work

Chain of bile salt export pump (BSEP) (O95342 whole entry): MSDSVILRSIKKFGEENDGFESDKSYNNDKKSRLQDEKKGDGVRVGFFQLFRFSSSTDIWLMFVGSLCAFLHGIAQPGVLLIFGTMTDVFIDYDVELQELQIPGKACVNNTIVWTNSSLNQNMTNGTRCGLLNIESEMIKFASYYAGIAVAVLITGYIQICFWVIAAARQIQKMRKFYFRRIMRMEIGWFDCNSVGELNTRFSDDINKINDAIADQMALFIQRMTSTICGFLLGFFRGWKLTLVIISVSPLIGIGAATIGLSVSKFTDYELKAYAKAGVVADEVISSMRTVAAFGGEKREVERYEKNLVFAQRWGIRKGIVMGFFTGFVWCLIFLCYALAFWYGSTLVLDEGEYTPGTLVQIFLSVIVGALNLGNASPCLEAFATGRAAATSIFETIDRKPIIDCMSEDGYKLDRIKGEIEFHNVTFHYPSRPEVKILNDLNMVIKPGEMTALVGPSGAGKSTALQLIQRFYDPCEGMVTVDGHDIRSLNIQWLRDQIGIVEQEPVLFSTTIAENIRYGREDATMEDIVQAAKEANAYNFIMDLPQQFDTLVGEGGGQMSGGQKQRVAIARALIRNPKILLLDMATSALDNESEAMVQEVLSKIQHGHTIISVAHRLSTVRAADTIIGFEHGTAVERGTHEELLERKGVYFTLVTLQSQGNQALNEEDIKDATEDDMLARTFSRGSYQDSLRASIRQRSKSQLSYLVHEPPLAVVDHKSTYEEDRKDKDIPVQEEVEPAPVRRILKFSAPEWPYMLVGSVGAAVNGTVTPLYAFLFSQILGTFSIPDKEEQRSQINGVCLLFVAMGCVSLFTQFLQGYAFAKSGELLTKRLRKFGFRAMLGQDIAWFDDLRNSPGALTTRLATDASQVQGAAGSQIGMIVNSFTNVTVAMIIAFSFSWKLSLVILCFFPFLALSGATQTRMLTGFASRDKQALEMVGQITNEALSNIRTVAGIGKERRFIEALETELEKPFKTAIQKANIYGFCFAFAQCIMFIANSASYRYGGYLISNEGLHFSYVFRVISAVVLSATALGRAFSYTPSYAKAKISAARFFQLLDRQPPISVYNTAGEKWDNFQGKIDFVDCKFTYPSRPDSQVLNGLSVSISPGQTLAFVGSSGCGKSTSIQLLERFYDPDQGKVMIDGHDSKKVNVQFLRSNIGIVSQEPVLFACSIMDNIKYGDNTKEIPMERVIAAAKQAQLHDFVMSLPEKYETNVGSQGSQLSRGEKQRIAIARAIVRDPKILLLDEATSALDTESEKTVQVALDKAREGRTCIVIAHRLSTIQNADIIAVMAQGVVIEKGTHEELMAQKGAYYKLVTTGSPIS

SMILES	BSEP inhibition alpha value [1]	mode of inhibition for BSEP [1]	Max inhibitory effect for ETC inhibition 3 (HepG2 cells [2]; mitochondrial dysfunction) [Dimensionless]	Uncoupler 1 effect Hill (HepG2 cells [2]; mitochondrial dysfunction)	Uncoupler 1 effect Vmax (HepG2 cells [2]; mitochondrial dysfunction)	RNS/ROS production rate constant 1 (HepG2 cells [3])	Ki [1] [µM]	Coefficient for ETC Inhibition 3 (HepG2 cells [2]; mitochondrial dysfunction) [µM]	Coefficient for ETC inhibition 1 (HepG2 cells [2]; mitochondrial dysfunction)	Uncoupler 1 effect Km (HepG2 cells [2]; mitochondrial dysfunction)	also measured
C[C@@H]1[C@H](c2ccccc2)C[C@H](NC(=O)c2cnc3c(c2)C[C@@]2(C3)C(=O)Nc3ncccc32)C(=O)N1CC(F)(F)F [Ubrogepant, ubrogepant]	No inhibition	mixed	0.4	4.3 Dimensionless	22.5 Dimensionless	0.0458 M⁻¹ s⁻¹					
O=C(N[C@@H]1CC[C@@H](c2cccc(F)c2F)CN(CC(F)(F)F)C1=O)N1CCC(n2c(=O)[nH]c3ncccc32)CC1 [Telcagepant, telcagepant]		mixed					19				BSEP inhibition alpha value ([1]; Telcagepant—High parameter set): 4.32 Dimensionless; BSEP inhibition alpha value ([1]; Telcagepant—Low parameter set): 4.32 Dimensionless; Uncoupler 1 effect Hill (HepG2 cells [2]; Telcagepant—High parameter set): No effect; Uncoupler 1 effect Km (HepG2 cells [2]; Telcagepant—High parameter set): No effect; Uncoupler 1 effect Vmax (HepG2 cells [2]; Telcagepant—High parameter set): No effect; Uncoupler 1 effect Hill (HepG2 cells [2]; Telcagepant—Low parameter set): No effect; Uncoupler 1 effect Km (HepG2 cells [2]; Telcagepant—Low parameter set): No effect; Uncoupler 1 effect Vmax (HepG2 cells [2]; Telcagepant—Low parameter set): No effect; RNS/ROS production rate constant 1 (HepG2 cells [3]; Telcagepant—High parameter set): 0.0972 M⁻¹ s⁻¹; RNS/ROS production rate constant 1 (HepG2 cells [3]; Telcagepant—Low parameter set): 0.0972 M⁻¹ s⁻¹; Observed ALT > 3X ULN in Clinic ([4]; 140 mg BID): 1.9% (5/263); Observed ALT > 3X ULN in Clinic ([4]; 280 mg BID): 3.2% (8/265)
C[C@@H]1[C@H](c2c(F)ccc(F)c2F)C[C@H](NC(=O)c2cnc3c(c2)C[C@@]2(C3)C(=O)Nc3ncccc32)C(=O)N1CC(F)(F)F [Atogepant, atogepant]	0.64 Dimensionless		0.2	No effect	No effect	0.0947 M⁻¹ s⁻¹	144	0.1	38 170 µM	No effect	
Cc1cc(C[C@@H](NC(=O)N2CCC(c3cc4ccccc4[nH]c3=O)CC2)C(=O)N2CCN(C3CCN(C)CC3)CC2)cc2cn[nH]c12 [Zavegepant, zavegepant]	1.368 Dimensionless	mixed	1.5			No ROS production	> 340	2	1600 µM		Oxidative stress / increase in ROS in vitro (HepG2 cells [3]; qualitative, DHE staining, HepG2, 24-h incubation): did not cause an increase in ROS
N[C@@H]1c2cccnc2[C@H](OC(=O)N2CCC(n3c(=O)[nH]c4ncccc43)CC2)CC[C@H]1c1cccc(F)c1F [Rimegepant, rimegepant]	Competitive	competitive	0.45	No effect	No effect	0.0972 M⁻¹ s⁻¹	27.2	1.89	3470 µM	No effect	
